Measured values from publication PMC12100521 (Chemical Science, 2025).
“And” between values parts separate entries of the source, which are not always exact repeats. Identical values can stand only once.

Experiments:
[1] = system: CYP125MRCA; assay: UV-Vis spin-state; format: binding; settings: 30 °C, enzyme ~2 μM
[2] = system: CYP125MRCAAlt; assay: In vitro oxidation assay, spinach ferredoxin/ferredoxin reductase/NADPH, GC-MS; format: biochemical; settings: reconstituted spinach ferredoxin/reductase/NADPH system
Method in brief: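 Enzyme (2 μM in the method text) and substrate (100 μM) were equilibrated 3 min at room temperature in oxygenated 50 mM Tris, pH 7.4. Added G6P (5 mM), G6PDH (0.7 U/mL), ferredoxin (4 μM), reductase (0.2 U/mL) and catalase (0.03 mg/mL), then NADPH (1 mM). Ran 20 h, quenched with HCl, octanoic acid internal standard, ethyl acetate extraction, BSTFA/TMCS derivatisation, products assigned by mass spectra and retention times.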

[3] = system: Mtb CYP125A1; settings: cited from earlier work
[4] = system: CYP125MRCAAlt; assay: UV-Vis spin-state shift binding screen after imidazole treatment; settings: enzyme pre-treated with imidazole (~1.3 mM)
[5] = target: CYP125A1; settings: read-out: Kd CYP125A1; cited from earlier work
[6] = system: CYP125MRCA; assay: In vitro oxidation assay, spinach ferredoxin/ferredoxin reductase/NADPH, GC-MS; format: biochemical; settings: substrate 100 μM, enzyme 2 μM, 20 h, room temperature
[7] = target: CYP125MRCA; assay: UV-Vis difference-spectrum substrate titration; format: binding; settings: read-out: Kd (Hill model), Table 1
[8] = system: CYP125MRCA; format: biochemical; settings: 1 : 1 mixture of substrates
[9] = system: CYP125A1; settings: cited from earlier work
[10] = system: CYP125A1, CYP125A6 and CYP125A7; settings: cited from earlier work
[11] = target: MmarCYP125A7; settings: cited from earlier work

SMILES	Substrate-induced shift of the Soret band (LS to HS) [1]	Binding detected by shift back to HS peak [4]	Oxidation by CYP125MRCA (products by GC-MS) [6]	Kd [7]	other results
CC(C)=CCC[C@@H](C)[C@H]1CC[C@H]2[C@@H]3CC=C4C[C@@H](O)CC[C@]4(C)[C@H]3CC[C@]12C [desmosterol]	minimal perturbations of the heme centre	–	–	–	–
CC(C)CCC[C@@H](C)[C@H]1CC[C@H]2[C@@H]3CC=C4C[C@@H](O)CC[C@]4(C)[C@H]3CC[C@]12C [cholesterol]	completely shift the Soret band to ∼390 nm	found to bind	able to oxidise and 26-cholestenoic acid being the major product	2000 ± 50 nM	Oxidation by CYP125MRCAAlt (products by GC-MS) [2]: able to oxidise cholesterol, albeit with a lower efficiency and 26-hydroxycholesterol being the major product; Preference for cholesterol over sitosterol [3]: 1.8 fold; Kd [5]: 110 ± 60 nM
CC(C)CCC[C@@H](C)[C@H]1CC[C@H]2[C@@H]3C[C@@H]4O[C@@]45C[C@@H](O)CC[C@]5(C)[C@H]3CC[C@]12C [5,6α-epoxycholesterol]	Complete or near-complete spin-state shifts	–	–	–	–
CC[C@H](CC[C@@H](C)[C@H]1CC[C@H]2[C@@H]3CCC4=CC(=O)CC[C@]4(C)[C@H]3CC[C@]12C)C(C)C [stigmast-4-en-3-one]	complete shift of the Soret band to the high spin peak at ∼391 nm	found to bind	–	1610 ± 110 nM	Preference for stigmast-4-en-3-one versus cholest-4-en-3-one [8]: 3.2 fold
C=C1CC[C@H](O)C/C1=C/C=C1\CCC[C@]2(C)[C@@H]([C@H](C)CCCC(C)C)CC[C@@H]12 [vitamin D3, cholecalciferol]	complete shift in the Soret band to HS	found to bind	oxidised by CYP125MRCA into four hydroxylation products and one partially underivatised alcohol product	1600 ± 220 nM	Oxidation by CYP125MRCAAlt (products by GC-MS) [2]: No 25- or 26-hydroxylation activity; Oxidation of vitamin D3 by CYP125A1 [9]: does not oxidise; Spectral shift in the Soret band [10]: does not induce a spectral shift in the Soret band
CC(C)CCC[C@@H](C)[C@H]1CC[C@H]2[C@@H]3CCC4=CC(=O)CC[C@]4(C)[C@H]3CC[C@]12C [cholest-4-en-3-one]	completely shift the Soret band to ∼390 nm	found to bind	able to oxidise	850 ± 20 nM	Kd [5]: 1180 ± 110 nM; Kd [11]: 700 ± 400 nM
CC(C)[C@H](C)CC[C@@H](C)[C@H]1CC[C@H]2[C@@H]3CC=C4C[C@@H](O)CC[C@]4(C)[C@H]3CC[C@]12C [campesterol]	complete shift of the Soret band to the high spin peak at ∼391 nm	–	able to effectively oxidise	4190 ± 50 nM	–
CC(C)CCC[C@@H](C)[C@H]1CC[C@H]2[C@@H]3C(=O)C=C4C[C@@H](O)CC[C@]4(C)[C@H]3CC[C@]12C [7-ketocholesterol]	Complete or near-complete spin-state shifts	–	–	–	–
CC(C)CCC[C@@H](C)[C@H]1CC[C@H]2[C@@H]3[C@@H](O)C=C4C[C@@H](O)CC[C@]4(C)[C@H]3CC[C@]12C [7β-hydroxycholesterol]	Complete or near-complete spin-state shifts	–	–	–	–
CC(C)[C@@H](C)/C=C/[C@@H](C)[C@H]1CC[C@H]2C3=CC=C4C[C@@H](O)CC[C@]4(C)[C@H]3CC[C@]12C [ergosterol]	minimal perturbations of the heme centre	–	–	–	–
CC[C@H](/C=C/[C@@H](C)[C@H]1CC[C@H]2[C@@H]3CC=C4C[C@@H](O)CC[C@]4(C)[C@H]3CC[C@]12C)C(C)C [stigmasterol]	complete shift of the Soret band to the high spin peak at ∼391 nm	–	–	2040 ± 120 nM	–
CC(C)CCC[C@@H](C)[C@H]1CC[C@H]2[C@@H]3[C@H](O)C=C4C[C@@H](O)CC[C@]4(C)[C@H]3CC[C@]12C [7α-hydroxycholesterol]	Complete or near-complete spin-state shifts	–	–	–	–
